ChEMBL document CHEMBL1134325, “Diaminoindanes as microsomal triglyceride transfer protein inhibitors” (J Med Chem, 2001)

These compounds were tested on Rattus norvegicus (assay: Inhibition of total cholesterol in normolipidemic rats after 2 hr of 50 mg/kg oral dosing).
Assay type: functional
Procedure, shortened: (§1)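 Overnight-fasted normolipidemic rats received a single oral dose in cornstarch vehicle. Blood was drawn at 2, 6 and 24 h post-dose and assayed for triglycerides and total cholesterol, with free access to food after the 6 h sample. Value is mean percent inhibition versus a separate vehicle-treated group, unpaired t test p < 0.05, NS = no significant change, N = 6.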

Compound | Reduction
Cc1cc(C)c(-c2ccc(C(F)(F)F)cc2)c(C(=O)Nc2ccc3c(c2)C[C@@H](NS(=O)(=O)c2cccs2)C3)c1 | 33%
COC(=O)N[C@@H]1Cc2ccc(NC(=O)c3cccc(C)c3-c3ccc(C(F)(F)F)cc3)cc2C1 | 27%
COC(=O)NC1CCc2ccc(NC(=O)c3cccc(C)c3-c3ccc(C(F)(F)F)cc3)cc2CC1 (configuration not stated) | 20%
Cc1cccc(C(=O)Nc2ccc3c(c2)C[C@H](NS(C)(=O)=O)C3)c1-c1ccc(C(F)(F)F)cc1 | 27%
COC(=O)N[C@H]1Cc2ccc(NC(=O)c3ccccc3-c3ccc(C(F)(F)F)cc3)cc2C1 | 20%
Cc1cc(C)c(-c2ccc(C(F)(F)F)cc2)c(C(=O)Nc2ccc3c(c2)C[C@H](NS(=O)(=O)c2cccs2)C3)c1 | 21%
COC(=O)N1CCN([C@@H]2Cc3ccc(NC(=O)c4cccc(C)c4-c4ccc(C(F)(F)F)cc4)cc3C2)CC1 | 23%
Cc1cccc(C(=O)Nc2ccc3c(c2)C[C@@H](NS(C)(=O)=O)C3)c1-c1ccc(C(F)(F)F)cc1 | 12%

What follows are compounds tested on Rattus norvegicus (assay: Inhibition of total cholesterol in normolipidemic rats after 24 hr of 50 mg/kg oral dosing; no significant change).
Assay type: functional, organism-based
Parameters: dose 50 mg/kg
Procedure, shortened: as §1

Compound | NS
Cc1cc(C)c(-c2ccc(C(F)(F)F)cc2)c(C(=O)Nc2ccc3c(c2)C[C@@H](NS(=O)(=O)c2cccs2)C3)c1 | no significant change
COC(=O)N[C@@H]1Cc2ccc(NC(=O)c3cccc(C)c3-c3ccc(C(F)(F)F)cc3)cc2C1 | no significant change
COC(=O)NC1CCc2ccc(NC(=O)c3cccc(C)c3-c3ccc(C(F)(F)F)cc3)cc2CC1 (configuration not stated) | no significant change
Cc1cccc(C(=O)Nc2ccc3c(c2)C[C@H](NS(C)(=O)=O)C3)c1-c1ccc(C(F)(F)F)cc1 | no significant change
COC(=O)N[C@H]1Cc2ccc(NC(=O)c3ccccc3-c3ccc(C(F)(F)F)cc3)cc2C1 | no significant change
COC(=O)N1CCN([C@@H]2Cc3ccc(NC(=O)c4cccc(C)c4-c4ccc(C(F)(F)F)cc4)cc3C2)CC1 | no significant change
Cc1cccc(C(=O)Nc2ccc3c(c2)C[C@@H](NS(C)(=O)=O)C3)c1-c1ccc(C(F)(F)F)cc1 | no significant change

Each compound was assayed on Rattus norvegicus (assay: Inhibition of plasma triglycerides in normolipidemic rats after 6 h of 5 mg/kg oral dosing).
Assay type: functional
Procedure, shortened: as §1

Compound | Reduction
COC(=O)N[C@@H]1Cc2ccc(NC(=O)c3cccc(C)c3-c3ccc(C(F)(F)F)cc3)cc2C1 | 71%

The compounds below were run on Rattus norvegicus (assay: Inhibition of plasma triglycerides in normolipidemic rats after 2 hr of 50 mg/kg oral dosing).
Assay type: functional
Procedure, shortened: as §1

Compound | Reduction
Cc1cc(C)c(-c2ccc(C(F)(F)F)cc2)c(C(=O)Nc2ccc3c(c2)C[C@@H](NS(=O)(=O)c2cccs2)C3)c1 | 79%
COC(=O)N[C@@H]1Cc2ccc(NC(=O)c3cccc(C)c3-c3ccc(C(F)(F)F)cc3)cc2C1 | 78%
COC(=O)NC1CCc2ccc(NC(=O)c3cccc(C)c3-c3ccc(C(F)(F)F)cc3)cc2CC1 (configuration not stated) | 39%
Cc1cccc(C(=O)Nc2ccc3c(c2)C[C@H](NS(C)(=O)=O)C3)c1-c1ccc(C(F)(F)F)cc1 | 74%
COC(=O)N[C@H]1Cc2ccc(NC(=O)c3ccccc3-c3ccc(C(F)(F)F)cc3)cc2C1 | 69%
Cc1cc(C)c(-c2ccc(C(F)(F)F)cc2)c(C(=O)Nc2ccc3c(c2)C[C@H](NS(=O)(=O)c2cccs2)C3)c1 | 77%
COC(=O)N1CCN([C@@H]2Cc3ccc(NC(=O)c4cccc(C)c4-c4ccc(C(F)(F)F)cc4)cc3C2)CC1 | 58%
Cc1cccc(C(=O)Nc2ccc3c(c2)C[C@@H](NS(C)(=O)=O)C3)c1-c1ccc(C(F)(F)F)cc1 | 33%

The compounds below were run on Rattus norvegicus (assay: Inhibition of total cholesterol in normolipidemic rats after 24 hr of 5 mg/kg oral dosing; no significant change).
Assay type: functional, organism-based
Parameters: dose 5 mg/kg
Procedure, shortened: as §1

Compound | NS
COC(=O)N[C@@H]1Cc2ccc(NC(=O)c3cccc(C)c3-c3ccc(C(F)(F)F)cc3)cc2C1 | no significant change

These compounds were tested on Rattus norvegicus (assay: Inhibition of plasma triglycerides in normolipidemic rats after 6 hr of 50 mg/kg oral dosing).
Assay type: functional
Procedure, shortened: as §1

Compound | Reduction
Cc1cc(C)c(-c2ccc(C(F)(F)F)cc2)c(C(=O)Nc2ccc3c(c2)C[C@@H](NS(=O)(=O)c2cccs2)C3)c1 | 68%
COC(=O)N[C@@H]1Cc2ccc(NC(=O)c3cccc(C)c3-c3ccc(C(F)(F)F)cc3)cc2C1 | 74%
Cc1cccc(C(=O)Nc2ccc3c(c2)C[C@H](NS(C)(=O)=O)C3)c1-c1ccc(C(F)(F)F)cc1 | 68%
COC(=O)N[C@H]1Cc2ccc(NC(=O)c3ccccc3-c3ccc(C(F)(F)F)cc3)cc2C1 | 74%
Cc1cc(C)c(-c2ccc(C(F)(F)F)cc2)c(C(=O)Nc2ccc3c(c2)C[C@H](NS(=O)(=O)c2cccs2)C3)c1 | 48%
Cc1cccc(C(=O)Nc2ccc3c(c2)C[C@@H](NS(C)(=O)=O)C3)c1-c1ccc(C(F)(F)F)cc1 | 33%

Each compound was assayed on Rattus norvegicus (assay: Inhibition of total cholesterol in normolipidemic rats after 6 hr of 50 mg/kg oral dosing).
Assay type: functional
Procedure, shortened: as §1

Compound | Reduction
Cc1cc(C)c(-c2ccc(C(F)(F)F)cc2)c(C(=O)Nc2ccc3c(c2)C[C@@H](NS(=O)(=O)c2cccs2)C3)c1 | 46%
COC(=O)N[C@@H]1Cc2ccc(NC(=O)c3cccc(C)c3-c3ccc(C(F)(F)F)cc3)cc2C1 | 43%
COC(=O)NC1CCc2ccc(NC(=O)c3cccc(C)c3-c3ccc(C(F)(F)F)cc3)cc2CC1 (configuration not stated) | 20%
Cc1cccc(C(=O)Nc2ccc3c(c2)C[C@H](NS(C)(=O)=O)C3)c1-c1ccc(C(F)(F)F)cc1 | 42%
COC(=O)N[C@H]1Cc2ccc(NC(=O)c3ccccc3-c3ccc(C(F)(F)F)cc3)cc2C1 | 39%
Cc1cc(C)c(-c2ccc(C(F)(F)F)cc2)c(C(=O)Nc2ccc3c(c2)C[C@H](NS(=O)(=O)c2cccs2)C3)c1 | 34%
COC(=O)N1CCN([C@@H]2Cc3ccc(NC(=O)c4cccc(C)c4-c4ccc(C(F)(F)F)cc4)cc3C2)CC1 | 20%
Cc1cccc(C(=O)Nc2ccc3c(c2)C[C@@H](NS(C)(=O)=O)C3)c1-c1ccc(C(F)(F)F)cc1 | 15%

What follows are compounds tested on Rattus norvegicus (assay: Inhibition of total cholesterol in normolipidemic rats after 6 hr of 5 mg/kg oral dosing).
Assay type: functional
Procedure, shortened: as §1

Compound | Reduction
COC(=O)N[C@@H]1Cc2ccc(NC(=O)c3cccc(C)c3-c3ccc(C(F)(F)F)cc3)cc2C1 | 45%

What follows are compounds tested on Rattus norvegicus (assay: Inhibition of plasma triglycerides in normolipidemic rats after 2 hr of 5 mg/kg oral dosing).
Assay type: functional
Procedure, shortened: as §1

Compound | Reduction
COC(=O)N[C@@H]1Cc2ccc(NC(=O)c3cccc(C)c3-c3ccc(C(F)(F)F)cc3)cc2C1 | 85%

What follows are compounds tested on Rattus norvegicus (assay: Inhibition of total cholesterol in normolipidemic rats after 2 h of 5 mg/kg oral dosing).
Assay type: functional
Procedure, shortened: as §1

Compound | Reduction
COC(=O)N[C@@H]1Cc2ccc(NC(=O)c3cccc(C)c3-c3ccc(C(F)(F)F)cc3)cc2C1 | 33%

Each compound was assayed on Rattus norvegicus (assay: Inhibition of plasma triglycerides in normolipidemic rats after 24 h of 50 mg/kg oral dosing; no significant change).
Assay type: functional, organism-based
Parameters: dose 50 mg/kg
Procedure, shortened: as §1

Compound | NS
Cc1cc(C)c(-c2ccc(C(F)(F)F)cc2)c(C(=O)Nc2ccc3c(c2)C[C@@H](NS(=O)(=O)c2cccs2)C3)c1 | no significant change
COC(=O)N[C@@H]1Cc2ccc(NC(=O)c3cccc(C)c3-c3ccc(C(F)(F)F)cc3)cc2C1 | no significant change
COC(=O)NC1CCc2ccc(NC(=O)c3cccc(C)c3-c3ccc(C(F)(F)F)cc3)cc2CC1 (configuration not stated) | no significant change
Cc1cccc(C(=O)Nc2ccc3c(c2)C[C@H](NS(C)(=O)=O)C3)c1-c1ccc(C(F)(F)F)cc1 | no significant change
COC(=O)N[C@H]1Cc2ccc(NC(=O)c3ccccc3-c3ccc(C(F)(F)F)cc3)cc2C1 | no significant change
COC(=O)N1CCN([C@@H]2Cc3ccc(NC(=O)c4cccc(C)c4-c4ccc(C(F)(F)F)cc4)cc3C2)CC1 | no significant change
Cc1cccc(C(=O)Nc2ccc3c(c2)C[C@@H](NS(C)(=O)=O)C3)c1-c1ccc(C(F)(F)F)cc1 | no significant change

Each compound was assayed on Rattus norvegicus (assay: Inhibition of plasma triglycerides in normolipidemic rats after 24 hr of 5 mg/kg oral dosing; no significant change).
Assay type: functional, organism-based
Parameters: dose 5 mg/kg
Procedure, shortened: as §1

Compound | NS
COC(=O)N[C@@H]1Cc2ccc(NC(=O)c3cccc(C)c3-c3ccc(C(F)(F)F)cc3)cc2C1 | no significant change

The compounds below were run on Rattus norvegicus (assay: Inhibition of plasma triglycerides in normolipidemic rats after 6 h of […] mg/kg oral dosing; no significant change).
Assay type: functional, organism-based
Parameters: dose 50 mg/kg

Compound | NS
COC(=O)NC1CCc2ccc(NC(=O)c3cccc(C)c3-c3ccc(C(F)(F)F)cc3)cc2CC1 (configuration not stated) | no significant change
COC(=O)N1CCN([C@@H]2Cc3ccc(NC(=O)c4cccc(C)c4-c4ccc(C(F)(F)F)cc4)cc3C2)CC1 | no significant change

The compounds below were run on Rattus norvegicus (assay: Inhibition of total cholesterol in normolipidemic rats after 24 hr of 50 mg/kg oral dosing).
Assay type: functional
Procedure, shortened: as §1

Compound | Reduction
Cc1cc(C)c(-c2ccc(C(F)(F)F)cc2)c(C(=O)Nc2ccc3c(c2)C[C@H](NS(=O)(=O)c2cccs2)C3)c1 | 47%

Each compound was assayed against T1, Microsomal triglyceride transfer protein large subunit (Homo sapiens, UniProt P55157) (assay: In vitro inhibitory activity against MTP using MTP transfer assay).
T1 sequence (P55157 whole entry): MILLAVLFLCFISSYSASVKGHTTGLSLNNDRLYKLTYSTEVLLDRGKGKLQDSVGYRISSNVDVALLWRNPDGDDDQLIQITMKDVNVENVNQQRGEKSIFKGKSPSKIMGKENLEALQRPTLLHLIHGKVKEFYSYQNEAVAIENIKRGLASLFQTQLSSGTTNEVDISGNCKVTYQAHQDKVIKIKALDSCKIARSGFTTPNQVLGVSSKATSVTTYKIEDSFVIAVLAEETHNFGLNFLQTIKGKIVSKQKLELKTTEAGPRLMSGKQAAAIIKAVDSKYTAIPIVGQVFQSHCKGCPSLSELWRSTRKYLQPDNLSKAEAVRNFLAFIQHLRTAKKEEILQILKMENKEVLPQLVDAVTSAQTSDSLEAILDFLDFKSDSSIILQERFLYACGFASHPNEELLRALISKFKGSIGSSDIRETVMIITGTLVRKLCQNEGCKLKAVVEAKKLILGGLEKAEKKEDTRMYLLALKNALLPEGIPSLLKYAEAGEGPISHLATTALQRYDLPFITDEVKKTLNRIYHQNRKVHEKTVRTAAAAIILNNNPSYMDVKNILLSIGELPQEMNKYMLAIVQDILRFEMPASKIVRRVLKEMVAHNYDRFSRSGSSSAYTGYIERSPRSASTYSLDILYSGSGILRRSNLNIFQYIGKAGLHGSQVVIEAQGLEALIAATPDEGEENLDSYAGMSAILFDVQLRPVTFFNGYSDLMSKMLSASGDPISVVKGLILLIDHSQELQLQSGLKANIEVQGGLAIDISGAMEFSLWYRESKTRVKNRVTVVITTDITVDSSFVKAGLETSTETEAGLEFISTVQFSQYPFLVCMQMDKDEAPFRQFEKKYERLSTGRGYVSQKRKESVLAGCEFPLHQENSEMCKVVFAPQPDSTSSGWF

Compound | IC50
Cc1cc(C)c(-c2ccc(C(F)(F)F)cc2)c(C(=O)Nc2ccc3c(c2)C[C@@H](NS(=O)(=O)c2cccs2)C3)c1 | 180 nM
COC(=O)N[C@@H]1Cc2ccc(NC(=O)c3cccc(C)c3-c3ccc(C(F)(F)F)cc3)cc2C1 | 70 nM
COC(=O)NC1CCc2ccc(NC(=O)c3cccc(C)c3-c3ccc(C(F)(F)F)cc3)cc2CC1 (configuration not stated) | 20 nM
Cc1cccc(C(=O)Nc2ccc3c(c2)C[C@H](NS(C)(=O)=O)C3)c1-c1ccc(C(F)(F)F)cc1 | 34 nM
COC(=O)N[C@H]1Cc2ccc(NC(=O)c3ccccc3-c3ccc(C(F)(F)F)cc3)cc2C1 | 68 nM
Cc1cc(C)c(-c2ccc(C(F)(F)F)cc2)c(C(=O)Nc2ccc3c(c2)C[C@H](NS(=O)(=O)c2cccs2)C3)c1 | 20 nM
COC(=O)N1CCN([C@@H]2Cc3ccc(NC(=O)c4cccc(C)c4-c4ccc(C(F)(F)F)cc4)cc3C2)CC1 | 1000 nM
Cc1cccc(C(=O)Nc2ccc3c(c2)C[C@@H](NS(C)(=O)=O)C3)c1-c1ccc(C(F)(F)F)cc1 | 204 nM

The compounds below were run on Rattus norvegicus (assay: Inhibition of plasma triglycerides in normolipidemic rats after 24 hr of 50 mg/kg oral dosing).
Assay type: functional
Procedure, shortened: as §1

Compound | Reduction
Cc1cc(C)c(-c2ccc(C(F)(F)F)cc2)c(C(=O)Nc2ccc3c(c2)C[C@H](NS(=O)(=O)c2cccs2)C3)c1 | 46%
